Hits are enriched below; roughly 1.2% of the tested compounds scored in any of these assays.
CSN inh = inhibitors of human CSN-mediated cullin deneddylation; Q92905; Purified CSN, SCF-Nedd8-OG deneddylation, fluorescence polarization; inhibition, % at 12.5 µM; 0.38% of 360,000 active;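 active means pattern-corrected inhibition above about 35%, with an unprinted fluorescence ratio check between 0.5 and 1.5, limit read from the data, passing the limit was not always enough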
Target sequence (Q92905 whole entry, looked up, one chain of several): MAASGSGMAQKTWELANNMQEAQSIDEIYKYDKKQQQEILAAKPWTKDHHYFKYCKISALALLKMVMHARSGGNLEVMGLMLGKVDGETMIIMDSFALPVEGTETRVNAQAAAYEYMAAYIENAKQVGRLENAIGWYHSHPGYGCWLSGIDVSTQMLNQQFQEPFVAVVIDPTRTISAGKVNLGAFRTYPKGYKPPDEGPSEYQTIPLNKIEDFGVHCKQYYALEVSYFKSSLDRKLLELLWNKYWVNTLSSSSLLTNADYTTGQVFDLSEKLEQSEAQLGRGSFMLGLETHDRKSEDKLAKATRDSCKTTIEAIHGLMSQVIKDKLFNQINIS
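Assay system: purified human Csn5 enzyme expressed in HEK293T cells; Input: 0.24 nM Csn5 enzyme, final concentration; Reagent: 10 nM SCFSkp2-Nedd8OG; Compound dosing: 12.5 µM single point; Times: reaction 90 min, room temperature; Technique: fluorescence polarization readout.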
Rtt109 HAT inh = blocks Candida albicans Rtt109/Vps75 acetyltransferase activity; Q5AAJ8; inhibition, % at 34.9 µM; AID 540336; purified Rtt109/Vps75, ThioGlo CoA-SH fluorescence, 4 h; 0.16% of 330,000 active;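 active means inhibition of at least 50% in every replicate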
Target sequence (Q5AAJ8 whole entry, looked up): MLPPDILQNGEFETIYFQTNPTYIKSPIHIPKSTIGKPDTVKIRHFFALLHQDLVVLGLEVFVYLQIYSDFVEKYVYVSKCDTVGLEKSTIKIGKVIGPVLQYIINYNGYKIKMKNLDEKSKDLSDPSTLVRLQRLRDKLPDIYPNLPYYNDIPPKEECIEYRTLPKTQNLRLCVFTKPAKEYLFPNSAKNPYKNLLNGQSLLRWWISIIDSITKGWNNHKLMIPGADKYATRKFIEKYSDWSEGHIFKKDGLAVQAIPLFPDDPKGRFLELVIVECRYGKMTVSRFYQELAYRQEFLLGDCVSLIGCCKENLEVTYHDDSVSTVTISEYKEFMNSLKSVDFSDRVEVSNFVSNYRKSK
TPT1 inh = blocks Candida albicans tRNA 2'-phosphotransferase. recombinant caTPT1, FP RNA substrate dephosphorylation. inhibition, % at 5 µM. 0.81% of 300,000 active. AID 1962;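 active means inhibition above the mean of all tested compounds plus 3 SD, set per screening campaign, cut at about 24% in these data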
HNF4A DNA FP = change in binding of human HNF4 alpha to DNA; HNF4a-FITC DNA binding, fluorescence polarization, 1 h; activity change, % at 10 µM; 0.3% of 360,000 active; AID 1224865; in the data active means activity change above about 30%, passing the limit was not always enough
TPT1 inh confirm = confirmation of Candida albicans TPT1 inhibitors; 74% of 2,400 active; recombinant caTPT1, fluorescence polarization, RNase T1 coupled; inhibition, % at 5 µM; shares compounds with TPT1 inh;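 active means inhibition above the primary screen limit, the mean inhibition of all tested compounds plus 3 SD, cut at about 25% in these data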
RNase T1 counter = blocks Aspergillus oryzae RNase T1, a TPT1 counter-screen | shares compounds with TPT1 inh | RNase T1 cleavage, fluorescence polarization, 1536-well | inhibition, % at 5 µM | 83% of 2,400 active | AID 2153;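 active means inhibition above the solvent-only control well mean plus 3 SD, limit set per screening run, cut at about 23% in these data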;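 further: inhibitors block cleavage so intact labeled substrate keeps polarization high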
Hits are given with their value; ! = a repeat was not active.

What do the screens show for `CCCCNC1=CC(=O)C(NCCCC)=CC1=O`?
CSN inh: inactive; Rtt109 HAT inh: inactive; HNF4A DNA FP: inactive

How did COc1cc(/C=C(\C#N)c2[nH]nc(N)c2C#N)cc(OC)c1O do in these assays?
CSN inh: inactive; Rtt109 HAT inh: inactive; TPT1 inh: 25; HNF4A DNA FP: inactive; TPT1 inh confirm: 33; RNase T1 counter: 37

How did COc1cc([N+](=O)[O-])ccc1NC(=O)Nn1cnnc1 do in these assays?
CSN inh: inactive; Rtt109 HAT inh: inactive; TPT1 inh: inactive; HNF4A DNA FP: inactive

How did CCN1C(=O)[C@@H]2Cc3c([nH]c4ccccc34)C(c3cc(OC)c(OC)c(OC)c3)N2C1=S (some centres undefined) do in these assays?
CSN inh: inactive; Rtt109 HAT inh: inactive; TPT1 inh: 58; HNF4A DNA FP: inactive; TPT1 inh confirm: 64; RNase T1 counter: 73

How did O=C(O)/C=C/c1cn(-c2ccccc2)nc1-c1cccc([N+](=O)[O-])c1 do in these assays?
CSN inh: inactive; Rtt109 HAT inh: inactive; TPT1 inh: inactive; HNF4A DNA FP: inactive

What do the screens show for `COC(=O)c1ccc2c(c1)C(=O)/C(=C/c1ccc(O)cc1)O2`?
CSN inh: inactive; Rtt109 HAT inh: inactive; TPT1 inh: 28; HNF4A DNA FP: inactive; TPT1 inh confirm: inactive; RNase T1 counter: 28

What do the screens show for `COc1ccc(N=Cc2cc3c(cc2O)OC(N)=C(C#N)C3c2ccccc2)cc1` (centres undefined)?
CSN inh: inactive; Rtt109 HAT inh: inactive; TPT1 inh: 55; HNF4A DNA FP: 66; TPT1 inh confirm: 78; RNase T1 counter: 88

Results for COc1ccc(Cn2c(O)cc(=O)[nH]c2=O)cc1 ?
CSN inh: inactive; Rtt109 HAT inh: inactive; TPT1 inh: 26; HNF4A DNA FP: inactive; TPT1 inh confirm: inactive; RNase T1 counter: 28

Results for CN=c1scc(-c2ccccc2F)n1/N=C/c1ccc(O)c(O)c1O ?
CSN inh: inactive; Rtt109 HAT inh: inactive; HNF4A DNA FP: inactive

How did Cc1ccc(N2CN(Cc3ccco3)CNC2=S)c(C)c1 do in these assays?
CSN inh: inactive; Rtt109 HAT inh: inactive; TPT1 inh: 48; HNF4A DNA FP: inactive; TPT1 inh confirm: inactive; RNase T1 counter: inactive

What do the screens show for `COc1ccc(C2NC3=C(CCC3)C3(C#N)C4(N=C(N)C23C#N)OCCO4)cc1` (centres undefined)?
CSN inh: inactive; Rtt109 HAT inh: inactive; TPT1 inh: inactive; HNF4A DNA FP: inactive

What do the screens show for `Cc1ccc(C(=O)NN2C(=O)/C(=C/c3cn(C)c4ccccc34)SC2=S)cc1`?
CSN inh: inactive; Rtt109 HAT inh: inactive; TPT1 inh: 160; HNF4A DNA FP: inactive; TPT1 inh confirm: 80; RNase T1 counter: 86

How did N=C(N)SCc1nc2ccccc2c(=O)n1-c1ccccc1 do in these assays?
CSN inh: inactive; Rtt109 HAT inh: inactive; TPT1 inh: 26!; HNF4A DNA FP: inactive; TPT1 inh confirm: 28; RNase T1 counter: 37

Results for CCN(C(=O)C(C)N1C(=O)/C(=C/c2ccco2)SC1=S)C1CCS(=O)(=O)C1 (centres undefined) ?
CSN inh: inactive; Rtt109 HAT inh: inactive; TPT1 inh: inactive; HNF4A DNA FP: inactive

How did CC(C)N1CCC2(CC1)C(C#N)=C(N)NC(S)=C2C#N do in these assays?
TPT1 inh: 68; TPT1 inh confirm: 38; RNase T1 counter: 47

What do the screens show for `COc1ccc(Nc2c(CCc3ccccc3)nc3nc(C)cc(C)n23)cc1`?
CSN inh: inactive; HNF4A DNA FP: inactive

Results for CC1=NN(c2ccccc2)C(=O)/C1=C\C=C1\N(C)c2ccccc2C1(C)C ?
CSN inh: inactive; Rtt109 HAT inh: inactive; TPT1 inh: 61; HNF4A DNA FP: 70; TPT1 inh confirm: 51; RNase T1 counter: 64

Results for O=[N+]([O-])c1ccc(N/N=C/c2cccc(O)c2)cc1 ?
CSN inh: inactive; Rtt109 HAT inh: inactive; TPT1 inh: 45.4; HNF4A DNA FP: inactive; TPT1 inh confirm: 54.6; RNase T1 counter: 66.4

Results for Cc1ccc(/C=N/NC(=O)CN2CCN(S(=O)(=O)c3ccc(Br)cc3)CC2)s1 ?
CSN inh: inactive; Rtt109 HAT inh: inactive; TPT1 inh: inactive; HNF4A DNA FP: inactive

What do the screens show for `CC(C)=CCn1c2ccc(NC(=S)NC3CC3)cc2c(=O)n1C`?
CSN inh: inactive; HNF4A DNA FP: inactive

What do the screens show for `CN1/C(=C/C2CC(=O)N(c3ccc([N+](=O)[O-])cc3)C2=O)C(C)(C)c2ccccc21` (centres undefined)?
CSN inh: inactive; Rtt109 HAT inh: inactive; TPT1 inh: 25; HNF4A DNA FP: inactive; TPT1 inh confirm: inactive; RNase T1 counter: inactive

What do the screens show for `CN(C)c1ccc(/C=c2\sc3n(c2=O)CCCN=3)cc1`?
CSN inh: inactive; Rtt109 HAT inh: inactive; TPT1 inh: 102.7; HNF4A DNA FP: inactive; TPT1 inh confirm: 42.1; RNase T1 counter: 58.6

How did CC1CCN(C(=O)C2CCN(S(=O)(=O)c3cccc4nonc34)CC2)CC1 do in these assays?
CSN inh: inactive; Rtt109 HAT inh: inactive; TPT1 inh: 42; HNF4A DNA FP: inactive; TPT1 inh confirm: inactive; RNase T1 counter: inactive

What do the screens show for `COc1ccc(C(=O)N2CCC(C)(C(=O)O)C2)c(OC)c1` (centres undefined)?
CSN inh: inactive; HNF4A DNA FP: inactive

What do the screens show for `C/C(=N\Nc1nncc2ccccc12)c1cccc(OC(F)F)c1`?
CSN inh: inactive; Rtt109 HAT inh: inactive; TPT1 inh: inactive; HNF4A DNA FP: inactive

Results for Cc1nc(NCc2ccco2)c2c(C)c(C)sc2n1 ?
CSN inh: inactive; Rtt109 HAT inh: inactive; TPT1 inh: inactive; HNF4A DNA FP: inactive

What do the screens show for `COC(=O)c1sc2nc(CSc3ccc(Br)cc3)[nH]c(=O)c2c1C`?
CSN inh: inactive; Rtt109 HAT inh: inactive; TPT1 inh: 35.5; HNF4A DNA FP: inactive; TPT1 inh confirm: 26.4; RNase T1 counter: 36.3

Results for Cc1ccc(C(=O)NN2C(=O)/C(=C/c3cccn3C)SC2=S)cc1 ?
CSN inh: inactive; Rtt109 HAT inh: inactive; TPT1 inh: 79; HNF4A DNA FP: 88; TPT1 inh confirm: 96; RNase T1 counter: 112

Results for COc1cccc(CC(NC(C)=O)C(=O)NC2CCN(C(=O)Nc3ccc(C)cc3)CC2)c1 (centres undefined) ?
CSN inh: inactive; Rtt109 HAT inh: inactive; HNF4A DNA FP: inactive

How did O=C(CSc1ccc2nnc(-c3ccccn3)n2n1)Nc1ccccc1F do in these assays?
CSN inh: inactive; Rtt109 HAT inh: inactive; TPT1 inh: inactive; HNF4A DNA FP: inactive

Results for COc1cccc(NC(=O)COC(=O)CC(NC(N)=O)c2ccc(Cl)cc2)c1 (centres undefined) ?
CSN inh: inactive; Rtt109 HAT inh: inactive; TPT1 inh: inactive; HNF4A DNA FP: inactive

Results for O=C1S/C(=C/c2ccc(N3CCOCC3)o2)C(=O)N1Cc1c(F)cccc1Cl ?
CSN inh: inactive; Rtt109 HAT inh: inactive; TPT1 inh: 139; HNF4A DNA FP: inactive; TPT1 inh confirm: 177; RNase T1 counter: 162
